Reference: ChEMBL document CHEMBL1240328, “Selective compounds define Hsp90 as a major inhibitor of apoptosis in small-cell lung cancer” (Nat Chem Biol, 2007)
Calls of active or inactive are those of the source. No cut-off for these calls is given here.

Columns and labels:
[1] = target: Heat shock protein HSP 90-beta (Homo sapiens) (UniProt P08238); assay: Inhibition of HSP90-mediated antiapoptotic activity in human SKBR3 cells assessed as induction of caspase-3 cleavage at 50 uM after 24 hrs by Western blot analysis; assay type: cell-based; conditions: SK-BR-3
In short: (§1)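 SKBr3 cells at 60–70% confluence were exposed to drug or DMSO vehicle. Lysis was in 50 mM Tris pH 7.4, 150 mM NaCl, 1% NP-40, with protein measured by BCA. Lysates of 20–100 µg were run on SDS-PAGE, blotted to nitrocellulose, probed with primary antibodies and detected with a peroxidase-conjugated secondary (1:5,000). Loading was checked with β-actin or PI(3)K p85.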

[2] = tested on: SK-BR-3; assay: Inhibition of HSP70-mediated antiapoptotic activity in human SKBR3 cells assessed as induction of PARP cleavage after 24 hrs by Western blot analysis; assay type: cell-based
In short: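 SKBr3 cells were treated for 24 h. Lysates were probed by western blot for caspase-3 and PARP cleavage. Apaf-1 complexes were pulled down with Apaf-1 antibody (with control IgG) and immunoblotted.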

[3] = target: Heat shock protein HSP 90-beta (Homo sapiens) (UniProt P08238); assay: Inhibition of HSP90-mediated antiapoptotic activity in human MCF7 cells assessed as induction of PARP cleavage at 400 uM after 24 hrs by Western blot analysis; assay type: cell-based
[4] = target: Heat shock protein HSP 90-beta (Homo sapiens) (UniProt P08238); assay: Inhibition of HSP90-mediated antiapoptotic activity in human NCI-H526 cells assessed as subG1 accumulation at 5 uM after 72 hrs by propidium iodide staining-based flow cytometry; assay type: cell-based
In short: (§2)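 SCLC cells treated for 72 h with graded doses. Mitochondrial membrane potential read by flow cytometry after JC-1 staining, with green-only emission indicating depolarization. Sub-G1 DNA content read after propidium iodide staining. CCCP used as positive control. n = 3 repeat experiments.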

[5] = tested on: NCI-H526; assay: Inhibition of HSP70-mediated antiapoptotic activity in human NCI-H526 cells assessed as induction of caspase-3 cleavage after 24 hrs by Western blot analysis; assay type: cell-based
In short: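 NCI-H526 cells were treated for 24 h. PARP and caspase-3 cleavage were read by western blot of lysates in Tris/NaCl/NP-40 buffer. Apaf-1 complexes were immunoprecipitated with Apaf-1 antibody, using control IgG, then blotted.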

[6] = target: Heat shock protein HSP 90-beta (Homo sapiens) (UniProt P08238); assay: Inhibition of HSP90-mediated antiapoptotic activity in human MCF7 cells assessed as induction of caspase-3 cleavage at 400 uM after 24 hrs by Western blot analysis; assay type: cell-based
[7] = target: Heat shock protein HSP 90-beta (Homo sapiens) (UniProt P08238); assay: Effect on HSP90-mediated Bcl-2 expression in human NCI-H526 cells at 25 uM after 24 hrs by Western blot analysis; assay type: cell-based
In short: (§3)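 NCI-H526 cells were exposed for 24 h to drug or DMSO vehicle. Lysates were made in 50 mM Tris pH 7.4, 150 mM NaCl, 1% NP-40 and quantified by BCA. Western blot used 20–100 µg protein per lane, with β-actin as loading control.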

[8] = target: Heat shock protein HSP 90-beta (Homo sapiens) (UniProt P08238); assay: Inhibition of HSP90-mediated antiapoptotic activity in human NCI-H526 cells assessed as subG1 accumulation at 15 uM after 72 hrs by propidium iodide staining-based flow cytometry; assay type: cell-based; in short: as §2
[9] = target: Heat shock protein HSP 90-beta (Homo sapiens) (UniProt P08238); assay: Inhibition of HSP90-mediated antiapoptotic activity in human NCI-H69 cells assessed as mitochondrial membrane depolarization at 5 uM after 72 hrs by JC-1 staining-based flow cytometry; assay type: cell-based
In short: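 Mitochondrial membrane potential was measured by JC-1 staining and flow cytometry. Depolarization was scored as a shift to cells emitting only green fluorescence. The mitochondrial uncoupler CCCP served as positive control.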

[10] = target: Heat shock protein HSP 90-beta (Homo sapiens) (UniProt P08238); assay: Inhibition of HSP90-mediated antiapoptotic activity in human NCI-H526 cells assessed as induction of Akt degradation at 50 uM after 24 hrs by Western blot analysis; assay type: cell-based
[11] = target: Heat shock protein HSP 90-beta (Homo sapiens) (UniProt P08238); assay: Inhibition of HSP90-mediated antiapoptotic activity in human MCF7 cells assessed as induction of cell growth arrest at 20 uM after 24 hrs by propidium iodide staining-based flow cytometry
[12] = target: Heat shock protein HSP 90-beta (Homo sapiens) (UniProt P08238); assay: Inhibition of HSP90-mediated antiapoptotic activity in human NCI-H526 cells assessed as subG1 accumulation at 2.5 uM after 72 hrs by propidium iodide staining-based flow cytometry; assay type: cell-based; in short: as §2
[13] = target: Heat shock protein HSP 90-beta (Homo sapiens) (UniProt P08238); assay: Effect on HSP90-mediated Bcl-XL expression in human NCI-H526 cells at 25 uM after 24 hrs by Western blot analysis; assay type: cell-based; in short: as §3
[14] = target: Heat shock protein HSP 90-beta (Homo sapiens) (UniProt P08238); assay: Inhibition of HSP90-mediated antiapoptotic activity in human NCI-H526 cells assessed as release of Apaf-1 from chaperon complex at 20 uM after 1 hr by Western blot analysis; assay type: cell-based
In short: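 NCI-H526 cells treated with 20 µM for the indicated times. Complexes immunoprecipitated with Apaf-1 or caspase-9 antibodies, with control IgG alongside. Co-precipitated proteins identified by western blot.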

[15] = target: Heat shock protein HSP 90-beta (Homo sapiens) (UniProt P08238); assay: Inhibition of HSP90-mediated antiapoptotic activity in human NCI-N417 cells assessed as subG1 accumulation at 15 uM after 72 hrs by propidium iodide staining-based flow cytometry; assay type: cell-based; conditions: NCI-H417
In short: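 Asynchronously growing cells were treated with compound, stained with propidium iodide and analysed by flow cytometry. The read-out was the percentage of cells with sub-G1 DNA content.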

[16] = target: Heat shock protein HSP 90-beta (Homo sapiens) (UniProt P08238); assay: Inhibition of HSP90-mediated antiapoptotic activity in human SKBR3 cells assessed as induction of cell growth arrest at 50 uM after 24 hrs by propidium iodide staining-based flow cytometry; conditions: SK-BR-3
[17] = target: Heat shock protein HSP 90-beta (Homo sapiens) (UniProt P08238); assay: Inhibition of HSP90-mediated antiapoptotic activity in human NCI-H69 cells assessed as increase in apoptotic cell population at 0.2 to 1 uM after 72 hrs by FACS analysis relative to control; assay type: cell-based
[18] = target: Heat shock protein HSP 90-beta (Homo sapiens) (UniProt P08238); assay: Inhibition of HSP90-mediated antiapoptotic activity in human NCI-H526 cells assessed as reduction in BAD phosphorylation at 20 uM after 24 hrs by Western blot analysis; assay type: cell-based
[19] = target: Heat shock protein HSP 90-beta (Homo sapiens) (UniProt P08238); assay: Inhibition of HSP90-mediated antiapoptotic activity in human NCI-H526 cells assessed as induction of caspase-3 cleavage at 10 uM after 72 hrs by fluorescence assay in presence of caspase-9 inhibitor Z-LEHD-FMK; assay type: cell-based
[20] = target: Heat shock protein HSP 90-beta (Homo sapiens) (UniProt P08238); assay: Inhibition of HSP90-mediated antiapoptotic activity in human NCI-H526 cells assessed as subG1 accumulation at 25 uM after 72 hrs by propidium iodide staining-based flow cytometry; assay type: cell-based; in short: as §2
[21] = target: Heat shock protein HSP 90-beta (Homo sapiens) (UniProt P08238); assay: Inhibition of HSP90-mediated antiapoptotic activity in human MCF7 cells assessed as induction of caspase-9 cleavage at 400 uM after 24 hrs by Western blot analysis; assay type: cell-based
[22] = target: Heat shock protein HSP 90-beta (Homo sapiens) (UniProt P08238); assay: Inhibition of HSP90-mediated antiapoptotic activity in human SKBR3 cells assessed as induction of caspase-9 cleavage at 20 uM after 24 hrs by Western blot analysis; assay type: cell-based; conditions: SK-BR-3; in short: as §1
[23] = target: Heat shock protein HSP 90-beta (Homo sapiens) (UniProt P08238); assay: Inhibition of HSP90-mediated antiapoptotic activity in human NCI-H526 cells assessed as induction of PARP cleavage at 10 uM after 24 hrs by Western blot analysis; assay type: cell-based
In short: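 NCI-H526 cells at 60–70% confluence were exposed to drug or DMSO for 24 h. Lysed in 50 mM Tris pH 7.4, 150 mM NaCl, 1% NP-40, with protein measured by BCA. 20–100 µg run on SDS-PAGE and blotted to nitrocellulose. Probed with cleaved-protein antibodies and peroxidase secondary at 1:5,000, with β-actin as loading control.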

[24] = target: Heat shock protein HSP 90-beta (Homo sapiens) (UniProt P08238); assay: Inhibition of HSP90-mediated antiapoptotic activity in human MCF7 cells assessed as induction of cell growth arrest at 50 uM after 24 hrs by propidium iodide staining-based flow cytometry
[25] = target: Heat shock protein HSP 90-beta (Homo sapiens) (UniProt P08238); assay: Inhibition of HSP90-mediated antiapoptotic activity in human NCI-H187 cells assessed as subG1 accumulation at 2.5 uM after 72 hrs by propidium iodide staining-based flow cytometry; assay type: cell-based; in short: as §2

Sequence of Heat shock protein HSP 90-beta (Homo sapiens) (P08238 whole entry): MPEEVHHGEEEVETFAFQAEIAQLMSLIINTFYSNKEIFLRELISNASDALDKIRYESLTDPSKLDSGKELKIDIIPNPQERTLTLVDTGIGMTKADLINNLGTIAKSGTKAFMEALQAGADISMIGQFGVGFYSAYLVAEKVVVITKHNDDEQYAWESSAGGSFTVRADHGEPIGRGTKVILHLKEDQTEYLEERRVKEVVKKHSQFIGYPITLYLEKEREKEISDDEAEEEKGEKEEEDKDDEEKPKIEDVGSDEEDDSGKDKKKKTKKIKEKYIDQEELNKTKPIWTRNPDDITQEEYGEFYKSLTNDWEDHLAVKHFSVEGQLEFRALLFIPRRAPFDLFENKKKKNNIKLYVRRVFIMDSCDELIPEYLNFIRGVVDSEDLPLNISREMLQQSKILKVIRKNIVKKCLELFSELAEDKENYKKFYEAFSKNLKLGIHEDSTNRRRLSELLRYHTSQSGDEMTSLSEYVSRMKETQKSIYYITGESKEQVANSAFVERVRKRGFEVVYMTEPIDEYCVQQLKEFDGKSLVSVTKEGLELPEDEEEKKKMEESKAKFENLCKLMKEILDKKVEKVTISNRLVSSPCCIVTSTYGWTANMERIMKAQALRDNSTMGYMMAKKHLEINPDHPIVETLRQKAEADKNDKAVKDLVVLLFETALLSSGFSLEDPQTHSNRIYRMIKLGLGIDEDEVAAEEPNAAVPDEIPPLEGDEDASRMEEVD

Activity [1]: inactive | Activity [3]: inactive | Activity [4]: inactive | Activity [6]: inactive | Activity [7]: inactive | Activity [8]: inactive | Activity [9]: inactive | Activity [10]: inactive | Activity [11]: inactive | Activity [12]: inactive | Activity [13]: inactive | Activity [14]: inactive | Activity [15]: inactive | Activity [16]: inactive | Activity [17]: inactive | Activity [18]: inactive | Activity [19]: inactive | Activity [20]: inactive | Activity [21]: inactive | Activity [22]: inactive | Activity [23]: inactive | Activity [24]: inactive | Activity [25]: inactive
Compound: O=CN1CC/C(=C/c2ccc3c(c2)OCO3)C1=O
inhibition [2]: Active | inhibition [5]: inactive
